ChEMBL document CHEMBL1126988, “Quinolone antibacterials containing the new 7-[3-(1-aminoethyl)-1- pyrrolidinyl] side chain: the effects of the 1-aminoethyl moiety and its stereochemical configurations on potency and in vivo efficacy” (J Med Chem, 1993)
≈ marks a conversion by molar mass, not a printed value. One block for each molecule: values may come before it.

Tests used:
Streptococcus pyogenes [1] = test: Compounds were evaluated in vivo for antibacterial activity for mouse protection against Streptococcus pyogenes C 203 after oral administration; format: functional; conditions: for ED50: Streptococcus pyogenes, C 203, po, read-out: PD50
Staphylococcus aureus [2] = test: Minimum inhibitory concentration was evaluated in vitro against Staphylococcus aureus H 228; format: functional
Outline: (§1)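 Standard microtitration broth assay against a panel of 10 Gram-positive and Gram-negative organisms. MIC read in µg/mL and averaged over multiple experiments.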

Enterococcus faecalis = test: Minimum inhibitory concentration was evaluated in vitro against Enterococcus faecalis MGH-2; format: functional; outline: as §1
Providencia rettgeri = test: Minimum inhibitory concentration was evaluated in vitro against Providencia rettgeri M1771; format: functional; outline: as §1
[3] = Clonogenic cytotoxicity against hamster V-79 cells; format: functional, Cricetulus griseus, V79
Outline: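 Chinese hamster V-79 cells grown overnight, then drug-treated for 3 h at 37 °C. Medium is replaced with fresh medium and cells are incubated 5 days to allow colony formation. IC50 (µg/mL) is the concentration inhibiting colony formation by 50% relative to control.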

Escherichia coli [4] = test: Antibacterial activity in vitro against Escherichia coli Vogel; format: functional; outline: as §1
Streptococcus pyogenes [5] = test: Antibacterial activity measured as mouse protection against Streptococcus pyogenes C 203 after subcutaneous administration; format: functional; conditions: for ED50: Streptococcus pyogenes, C 203, sc, read-out: PD50
Klebsiella pneumoniae = test: Minimum inhibitory concentration was evaluated in vitro against Klebsiella pneumoniae MGH2; format: functional; outline: as §1
Streptococcus pneumoniae = test: Minimum inhibitory concentration was evaluated in vitro against Streptococcus pneumoniae SV-1; format: functional; outline: as §1
Escherichia coli [6] = test: Antibacterial activity against Escherichia coli Vogel after subcutaneous administration in mouse; format: functional; conditions: Escherichia coli, sc; read-out: PD50
Escherichia coli [7] = test: Antibacterial activity against Escherichia coli Vogel after oral administration in mouse; format: functional; conditions: for ED50: Escherichia coli, po, read-out: PD50
Streptococcus pyogenes [8] = test: Minimum inhibitory concentration was evaluated in vitro against Streptococcus pyogenes C 203; format: functional; outline: as §1
Pseudomonas aeruginosa = test: Minimum inhibitory concentration was evaluated in vitro against Pseudomonas aeruginosa UI-18; format: functional; outline: as §1
Staphylococcus aureus [9] = test: Minimum inhibitory concentration was evaluated in vitro against Staphylococcus aureus UC 76; format: functional; outline: as §1
Enterobacter cloacae = test: Minimum inhibitory concentration in vitro against Enterobacter cloacae MA 2646; format: functional
Mus musculus = organism: Mus musculus; test: Compounds were evaluated for phototoxicity no-effect dose in mouse; format: functional
Outline: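 Depilated female CD-1 mice, five per dose plus controls. Animals are dosed orally and then exposed daily to UV-A (320–400 nm) for 3 h, for up to 4 days or until a definite positive response. Redness or erythema relative to controls, read 24 h after irradiation, counts as positive. Reported as the highest dose with no effect (mg/kg).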

[10] = Staphylococcus aureus, read-out: MIC
[11] = Enterococcus faecalis, read-out: MIC
[12] = Providencia rettgeri, read-out: MIC
[13] = Escherichia coli, read-out: MIC
[14] = Klebsiella pneumoniae, read-out: MIC
[15] = Streptococcus pneumoniae, read-out: MIC
[16] = Streptococcus pyogenes, read-out: MIC
[17] = Pseudomonas aeruginosa, read-out: MIC
[18] = Enterobacter cloacae, read-out: MIC

SMILES: CCN[C@H](C)[C@@H]1CCN(c2nc3c(cc2F)c(=O)c(C(=O)O)cn3C2CC2)C1
ED50 (Streptococcus pyogenes [1]): 6 mg/kg | MIC (Staphylococcus aureus [2]; [10]): 0.05 µg/mL (≈ 0.129 µM) | MIC (Enterococcus faecalis; [11]): 0.05 µg/mL (≈ 0.129 µM) | MIC (Providencia rettgeri; [12]): 1.6 µg/mL (≈ 4.12 µM) | Cytotoxicity [3]: 87 µg/mL | MIC (Escherichia coli [4]; [13]): 0.1 µg/mL (≈ 0.257 µM) | ED50 (Streptococcus pyogenes [5]): 4 mg/kg | MIC (Klebsiella pneumoniae; [14]): 0.2 µg/mL (≈ 0.515 µM) | MIC (Streptococcus pneumoniae; [15]): 0.025 µg/mL (≈ 0.0644 µM) | ED50 (Escherichia coli [6]): 6 mg/kg | ED50 (Escherichia coli [7]): 7 mg/kg | MIC (Streptococcus pyogenes [8]; [16]): 0.05 µg/mL (≈ 0.129 µM) | MIC (Pseudomonas aeruginosa; [17]): 1.6 µg/mL (≈ 4.12 µM) | MIC (Staphylococcus aureus [9]; [10]): 0.025 µg/mL (≈ 0.0644 µM) | MIC (Enterobacter cloacae; [18]): 0.4 µg/mL (≈ 1.03 µM)

SMILES: CNCC1CCN(c2c(F)c(N)c3c(=O)c(C(=O)O)cn(C4CC4)c3c2F)C1 (configuration not stated)
MIC (Staphylococcus aureus [2]; [10]): 0.013 µg/mL (≈ 0.0331 µM) | MIC (Enterococcus faecalis; [11]): 0.025 µg/mL (≈ 0.0637 µM) | MIC (Providencia rettgeri; [12]): 0.2 µg/mL (≈ 0.51 µM) | Cytotoxicity [3]: 7.8 µg/mL | MIC (Escherichia coli [4]; [13]): 0.025 µg/mL (≈ 0.0637 µM) | Dose (Mus musculus): >100 mg/kg | MIC (Klebsiella pneumoniae; [14]): 0.05 µg/mL (≈ 0.127 µM) | MIC (Streptococcus pneumoniae; [15]): 0.003 µg/mL (≈ 0.00765 µM) | ED50 (Escherichia coli [6]): 1 mg/kg | ED50 (Escherichia coli [7]): 8 mg/kg | MIC (Streptococcus pyogenes [8]; [16]): 0.003 µg/mL (≈ 0.00765 µM) | MIC (Pseudomonas aeruginosa; [17]): 0.4 µg/mL (≈ 1.02 µM) | MIC (Staphylococcus aureus [9]; [10]): 0.006 µg/mL (≈ 0.0153 µM) | MIC (Enterobacter cloacae; [18]): 0.05 µg/mL (≈ 0.127 µM)

SMILES: C[C@@H](N)[C@@H]1CCN(c2c(F)c(N)c3c(=O)c(C(=O)O)cn(C4CC4)c3c2F)C1
ED50 (Streptococcus pyogenes [1]): 2 mg/kg | MIC (Staphylococcus aureus [2]; [10]): 0.003 µg/mL (≈ 0.00765 µM) | MIC (Enterococcus faecalis; [11]): 0.006 µg/mL (≈ 0.0153 µM) | MIC (Providencia rettgeri; [12]): 0.05 µg/mL (≈ 0.127 µM) | Cytotoxicity [3]: <7.8 µg/mL | MIC (Escherichia coli [4]; [13]): 0.025 µg/mL (≈ 0.0637 µM) | ED50 (Streptococcus pyogenes [5]): 0.2 mg/kg | MIC (Klebsiella pneumoniae; [14]): 0.025 µg/mL (≈ 0.0637 µM) | MIC (Streptococcus pneumoniae; [15]): 0.006 µg/mL (≈ 0.0153 µM) | ED50 (Escherichia coli [6]): 0.7 mg/kg | PD50 (Escherichia coli [7]): 4 mg/kg | MIC (Streptococcus pyogenes [8]; [16]): 0.006 µg/mL (≈ 0.0153 µM) | MIC (Pseudomonas aeruginosa; [17]): 0.4 µg/mL (≈ 1.02 µM) | MIC (Staphylococcus aureus [9]; [10]): 0.003 µg/mL (≈ 0.00765 µM) | MIC (Enterobacter cloacae; [18]): 0.025 µg/mL (≈ 0.0637 µM)

SMILES: Nc1c(F)c(N2CCC(N)C2)cc2c1c(=O)c(C(=O)O)cn2C1CC1 (configuration not stated)
ED50 (Streptococcus pyogenes [1]): 110 mg/kg | MIC (Staphylococcus aureus [2]; [10]): 0.1 µg/mL (≈ 0.289 µM) | MIC (Enterococcus faecalis; [11]): 0.1 µg/mL (≈ 0.289 µM) | MIC (Providencia rettgeri; [12]): 0.1 µg/mL (≈ 0.289 µM) | Cytotoxicity [3]: 12 µg/mL | MIC (Escherichia coli [4]; [13]): 0.013 µg/mL (≈ 0.0375 µM) | ED50 (Streptococcus pyogenes [5]): 6 mg/kg | Dose (Mus musculus): >300 mg/kg | MIC (Klebsiella pneumoniae; [14]): 0.025 µg/mL (≈ 0.0722 µM) | MIC (Streptococcus pneumoniae; [15]): 0.025 µg/mL (≈ 0.0722 µM) | ED50 (Escherichia coli [6]): 1 mg/kg | ED50 (Escherichia coli [7]): 8 mg/kg | MIC (Streptococcus pyogenes [8]; [16]): 0.05 µg/mL (≈ 0.144 µM) | MIC (Pseudomonas aeruginosa; [17]): 0.4 µg/mL (≈ 1.15 µM) | MIC (Staphylococcus aureus [9]; [10]): 0.025 µg/mL (≈ 0.0722 µM) | MIC (Enterobacter cloacae; [18]): 0.013 µg/mL (≈ 0.0375 µM)

SMILES: NC1CCN(c2c(F)cc3c(=O)c(C(=O)O)cn(C4CC4)c3c2C(F)(F)F)C1 (configuration not stated)
MIC (Staphylococcus aureus [2]; [10]): 0.2 µg/mL (≈ 0.501 µM) | Cytotoxicity [3]: 250 µg/mL | MIC (Escherichia coli [4]; [13]): 0.1 µg/mL (≈ 0.25 µM) | ED50 (Streptococcus pyogenes [5]): 22 mg/kg | Dose (Mus musculus): >100 mg/kg | ED50 (Escherichia coli [6]): 1 mg/kg | ED50 (Escherichia coli [7]): 3 mg/kg | MIC (Enterobacter cloacae; [18]): 0.1 µg/mL (≈ 0.25 µM)

SMILES: CC(N)C1CCN(c2c(F)cc3c(=O)c(C(=O)O)cn(C4CC4)c3c2C(F)(F)F)C1 (racemic)
PD50 (Streptococcus pyogenes [1]): 0.7 mg/kg | MIC (Staphylococcus aureus [2]): 0.013 µg/mL (≈ 0.0304 µM) | MIC (Enterococcus faecalis): 0.025 µg/mL (≈ 0.0585 µM) | MIC (Providencia rettgeri): 0.4 µg/mL (≈ 0.936 µM) | Cytotoxicity [3]: 19 µg/mL | MIC (Escherichia coli [4]): 0.2 µg/mL (≈ 0.468 µM) | PD50 (Streptococcus pyogenes [5]): 0.3 mg/kg | Dose (Mus musculus): >100 mg/kg | MIC (Klebsiella pneumoniae): 0.2 µg/mL (≈ 0.468 µM) | MIC (Streptococcus pneumoniae): 0.006 µg/mL (≈ 0.014 µM) | MIC (Streptococcus pyogenes [8]): 0.006 µg/mL (≈ 0.014 µM) | MIC (Pseudomonas aeruginosa): 1.6 µg/mL (≈ 3.74 µM) | MIC (Staphylococcus aureus [9]): 0.006 µg/mL (≈ 0.014 µM) | MIC (Enterobacter cloacae): 0.2 µg/mL (≈ 0.468 µM)

MIC (Staphylococcus aureus [2]; [10]): 0.006 µg/mL (≈ 0.0148 µM) | MIC (Enterococcus faecalis; [11]): 0.013 µg/mL (≈ 0.032 µM) | MIC (Providencia rettgeri; [12]): 0.2 µg/mL (≈ 0.492 µM) | MIC (Escherichia coli [4]; [13]): 0.05 µg/mL (≈ 0.123 µM) | MIC (Klebsiella pneumoniae; [14]): 0.1 µg/mL (≈ 0.246 µM) | MIC (Streptococcus pneumoniae; [15]): 0.006 µg/mL (≈ 0.0148 µM) | MIC (Streptococcus pyogenes [8]; [16]): 0.006 µg/mL (≈ 0.0148 µM) | MIC (Pseudomonas aeruginosa; [17]): 0.8 µg/mL (≈ 1.97 µM) | MIC (Staphylococcus aureus [9]; [10]): 0.003 µg/mL (≈ 0.00738 µM) | MIC (Enterobacter cloacae; [18]): 0.05 µg/mL (≈ 0.123 µM)
SMILES: CN[C@H](C)[C@@H]1CCN(c2c(F)c(N)c3c(=O)c(C(=O)O)cn(C4CC4)c3c2F)C1
Cytotoxicity [3]: 24 µg/mL | Dose (Mus musculus): <30 mg/kg

SMILES: COc1c(N2CC[C@@H]([C@@H](C)N)C2)c(F)cc2c(=O)c(C(=O)O)cn(C3CC3)c12
ED50 (Streptococcus pyogenes [1]): 6 mg/kg | MIC (Staphylococcus aureus [2]; [10]): 0.025 µg/mL (≈ 0.0642 µM) | MIC (Enterococcus faecalis; [11]): 0.025 µg/mL (≈ 0.0642 µM) | MIC (Providencia rettgeri; [12]): 0.2 µg/mL (≈ 0.514 µM) | Cytotoxicity [3]: 41 µg/mL | MIC (Escherichia coli [4]; [13]): 0.05 µg/mL (≈ 0.128 µM) | ED50 (Streptococcus pyogenes [5]): 1 mg/kg | MIC (Klebsiella pneumoniae; [14]): 0.1 µg/mL (≈ 0.257 µM) | MIC (Streptococcus pneumoniae; [15]): 0.013 µg/mL (≈ 0.0334 µM) | MIC (Streptococcus pyogenes [8]; [16]): 0.013 µg/mL (≈ 0.0334 µM) | MIC (Pseudomonas aeruginosa; [17]): 0.8 µg/mL (≈ 2.05 µM) | MIC (Staphylococcus aureus [9]; [10]): 0.003 µg/mL (≈ 0.0077 µM) | MIC (Enterobacter cloacae; [18]): 0.05 µg/mL (≈ 0.128 µM)
